{
  "source": "ChEMBL document CHEMBL1165971",
  "about": "“Structures and antimicrobial activities of pyridoacridine alkaloids isolated from different chromotypes of the ascidian Cystodytes dellechiajei” (2010)",
  "key": {"Escherichia coli": {"tested_on": "Escherichia coli", "assay": "Antibacterial activity against Escherichia coli after 24 hrs by liquid growth inhibition assay", "assay_type": "functional", "method_in_brief": "(§1)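 Liquid growth inhibition (NCCLS-based broth method). Compounds dissolved in DMSO and liquid medium, incubated with bacteria at 2 × 10^8 cells/mL in PB medium (Bacto-tryptone 1%, NaCl 0.5%, pH 7.5), 35 °C, 24 h, constant agitation. Triplicate wells. Growth read as absorbance at 620 nm; MIC taken as lowest concentration inhibiting growth.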"}, "Micrococcus luteus": {"tested_on": "Micrococcus luteus", "assay": "Antibacterial activity against Micrococcus luteus after 24 hrs by liquid growth inhibition assay", "assay_type": "functional", "method_in_brief": "as §1"}},
  "data": [
    {"compound": "CC(=O)NCCc1c2c3c(ccnc3c3ncsc13)-c1ccccc1N2", "note": "[KUANONIAMINE D]", "values": [
      {"measurement": "MIC", "setting": "Escherichia coli", "value": 2.2, "unit": "µM"},
      {"measurement": "MIC", "setting": "Micrococcus luteus", "value": 17.4, "unit": "µM"}
    ]},
    {"compound": "O=C1c2c(O)ccnc2-c2nccc3c2c1nc1ccccc13", "values": [
      {"measurement": "MIC", "setting": "Escherichia coli", "value": 2.6, "unit": "µM"},
      {"measurement": "MIC", "setting": "Micrococcus luteus", "value": 10.5, "unit": "µM"}
    ]},
    {"compound": "GENTAMICIN", "values": [
      {"measurement": "MIC", "setting": "Escherichia coli", "value": 0.08, "unit": "µM"},
      {"measurement": "MIC", "setting": "Micrococcus luteus", "value": 0.02, "unit": "µM"}
    ]},
    {"compound": "O=C1c2cccnc2-c2nccc3c2c1nc1ccccc13", "note": "[ASCIDIDEMIN]", "values": [
      {"measurement": "MIC", "setting": "Escherichia coli", "value": 0.2, "unit": "µM"},
      {"measurement": "MIC", "setting": "Micrococcus luteus", "value": 0.3, "unit": "µM"}
    ]},
    {"compound": "NCCc1c2c3c(ccnc3c3ncsc13)-c1ccccc1N2", "values": [
      {"measurement": "MIC", "setting": "Escherichia coli", "value": 2.5, "unit": "µM"},
      {"measurement": "MIC", "setting": "Micrococcus luteus", "value": 2.5, "unit": "µM"}
    ]},
    {"compound": "N=C1C2=C(NCCC2=O)c2nccc3c2c1nc1ccccc13", "note": "[CYSTODIMINE A]", "values": [
      {"measurement": "MIC", "setting": "Escherichia coli", "value": 1.2, "unit": "µM"},
      {"measurement": "MIC", "setting": "Micrococcus luteus", "value": 2.4, "unit": "µM"}
    ]},
    {"compound": "CC(=O)NCCc1c2c(c3nccc4c3c1Nc1ccccc1-4)NC(=O)CS2", "note": "[SHERMILAMINE B]", "values": [
      {"measurement": "MIC", "setting": "Escherichia coli", "value": 2, "unit": "µM"},
      {"measurement": "MIC", "setting": "Micrococcus luteus", "value": 8, "unit": "µM"}
    ]},
    {"compound": "N=C1C2=C(NCCC2=O)c2nccc3c2c1nc1ccc(O)cc13", "note": "[CYSTODIMINE B]", "values": [
      {"measurement": "MIC", "setting": "Escherichia coli", "value": 2.6, "unit": "µM"},
      {"measurement": "MIC", "setting": "Micrococcus luteus", "value": 10.5, "unit": "µM"}
    ]},
    {"compound": "NCCc1c2c(c3nccc4c3c1Nc1ccccc1-4)NC(=O)CS2", "values": [
      {"measurement": "MIC", "setting": "Escherichia coli", "value": 1.1, "unit": "µM"},
      {"measurement": "MIC", "setting": "Micrococcus luteus", "value": 4.5, "unit": "µM"}
    ]}
  ]
}
